Published values gathered from unrelated publications.
Protocols differ between the studies behind these lines.
Read-out: metabolic stability

| SMILES | host | sample | concentration | pH | endpoint | value |
| --- | --- | --- | --- | --- | --- | --- |
| N#Cc1ccc(C[C@H](Nc2ncc(-c3ccc(F)cc3)o2)C(=O)N2CCc3ccccc32)cc1 | rat | liver microsomes | 10 µM | pH 7.4 | microsomal CLint | 16.1 µL/min/mg |
| CCOCC(=O)N1CCC[C@H](C(=O)NCc2nc(-c3ccc(C)nc3)cs2)C1 | male Sprague-Dawley rat | liver microsomes | 0.5 µM | – | microsomal CLint | 19 µL/min/mg |
| Cc1ccc(N(C)c2ccc(NC(=O)CN(C)c3ccccc3N3CCCC3=O)cc2)cc1 | rat | hepatocytes | – | – | hepatocyte CLint | > 92 µL/min/10⁶ cells |
| COCC(=O)N1CCC[C@H](C(=O)NCc2nc(-c3ccc(-c4ccccn4)cc3)cs2)C1 | male Sprague-Dawley rat | liver microsomes | 0.5 µM | – | microsomal CLint | 104 µL/min/mg |
| Cc1ccc(-c2nnc(N[C@@H](Cc3ccc(C#N)cc3)C(=O)N3CCc4ccccc43)o2)cc1 | rat | liver microsomes | 10 µM | pH 7.4 | microsomal CLint | 49.5 µL/min/mg |
| CCONC(=O)N1CCC[C@H](C(=O)NCc2nc(-c3ccc(C#N)cc3)cs2)C1 | male Sprague-Dawley rat | hepatocytes | 0.5 µM | – | scaled CLint | 2.46 L/h/kg |
| Cc1cc(S(=O)(=O)N[C@H]2CC[C@H](N3CCN(CC4CCN(c5cccc6c5n(C)c(=O)n6C5CCC(=O)NC5=O)CC4)CC3)CC2)ccc1Nc1ncc(C(F)(F)F)c(N2CCC[C@](C)(O)C2)n1 (stereo partly shown) | rat | liver microsomes | 1 µM | – | scaled CLint | < 1.26 L/h/kg |
| CCOCC(=O)N1CCC[C@H](C(=O)NCc2nc(-c3ccc(C#N)nc3)cs2)C1 | male Sprague-Dawley rat | liver microsomes | 0.5 µM | – | scaled CLint | 1.14 L/h/kg |
| CC(C)N(c1ccc(Cl)c(F)c1)c1ccc(NC(=O)CN(C)c2ccccc2N2CCCC2=O)cn1 | rat | hepatocytes | – | – | hepatocyte CLint | 62 µL/min/10⁶ cells |
| Cc1ccc(Nc2cnnc3ccc(-c4ccc(N5CCN(C)CC5)cc4)cc23)cn1 | rat | hepatocytes | – | – | hepatocyte CLint | 15 µL/min/10⁶ cells |
| CNc1ccc(C(N)=O)cn1 | male Wistar rat | hepatocytes | 1 µM | pH 7.4 | hepatocyte CLint | 2.9 µL/min/10⁶ cells |
| C[C@H]1CN(c2ccc(C3CCC(=O)NC3=O)cc2F)CCN1CC12CCC(NS(=O)(=O)c3ccc(Nc4ncc(C(F)(F)F)c(N5CCC[C@](C)(O)C5)n4)c(F)c3)(CC1)CO2 (stereo partly shown) | rat | liver microsomes | 1 µM | – | scaled CLint | < 1.26 L/h/kg |
| Cc1ccc(N(C)c2ccc(NC(=O)CN(C)c3cccnc3N3CCCC3=O)cc2)cc1 | rat | hepatocytes | – | – | hepatocyte CLint | > 92 µL/min/10⁶ cells |
| CCONC(=O)N1CCC[C@H](C(=O)NCc2nc(-c3ccccc3)cs2)C1 | male Sprague-Dawley rat | liver microsomes | 0.5 µM | – | microsomal CLint | 31 µL/min/mg |
| Cc1cc(S(=O)(=O)N[C@]2(C)C[C@@H](N3CCN(CC4CCN(c5ccc6c(c5F)n(C)c(=O)n6C5CCC(=O)NC5=O)CC4)CC3)C2)ccc1Nc1ncc(C(F)(F)F)c(N2CCC[C@](C)(O)C2)n1 (stereo partly shown) | rat | liver microsomes | 1 µM | – | scaled CLint | < 1.26 L/h/kg |
| O=C(NCc1nc(-c2ccc(C(F)(F)F)cc2)cs1)[C@H]1CCCN(C(=O)COCCN2CCCC2)C1 | male Sprague-Dawley rat | liver microsomes | 0.5 µM | – | microsomal CLint | 34 µL/min/mg |

| SMILES | host | sample | concentration | pH | endpoint | value |
| --- | --- | --- | --- | --- | --- | --- |
| Cc1ccc(Oc2ccc(NC(=O)CNc3ccccc3N3CCCC3=O)cc2)cc1 | rat | hepatocytes | – | – | hepatocyte CLint | 58 µL/min/10⁶ cells |
| CNS(=O)(=O)c1ccc(Nc2ncc3cc(Cl)c(=O)n(C4CCCC4)c3n2)c(C)c1 | rat | liver microsomes | 1 µM | – | scaled CLint | 4.2 L/h/kg |
| N#Cc1ccc(C[C@@H](Nc2c(Nc3ccc(F)cc3)c(=O)c2=O)C(=O)N2CCc3ccccc32)cc1 | rat | liver microsomes | 10 µM | pH 7.4 | microsomal CLint | 46.2 µL/min/mg |
| CN1CCN(c2ccc(-c3ccc4nncc(Nc5ccc(OC(F)(F)F)cc5)c4c3)cc2)CC1 | rat | hepatocytes | – | – | hepatocyte CLint | 14 µL/min/10⁶ cells |
| CNS(=O)(=O)c1ccc(Nc2ncc(C(F)(F)F)c([C@H]3CC[C@@](C)(O)CC3)n2)c(C)c1 | rat | liver microsomes | 1 µM | – | scaled CLint | < 1.26 L/h/kg |
| Cc1ccc(N(c2ccc(NC(=O)CN(C)c3ccccc3N3CCCC3=O)cc2)C(C)C)cc1 | rat | hepatocytes | – | – | hepatocyte CLint | > 92 µL/min/10⁶ cells |
| Cc1nnc(-c2ccc3ccn(CC(=O)Nc4ccccc4Cl)c3c2)o1 | rat | hepatocytes | – | – | hepatocyte CLint | > 92 µL/min/10⁶ cells |
| CNS(=O)(=O)c1ccc(Nc2ncc(C(F)(F)F)c(N3CCC[C@](C)(O)C3)n2)c(C)c1 | rat | liver microsomes | 1 µM | – | scaled CLint | 2.4 L/h/kg |
| CCN(c1ccc(C)cc1)c1ccc(NC(=O)CN(C)c2ccccc2N2CCCC2=O)cn1 | rat | hepatocytes | – | – | hepatocyte CLint | > 92 µL/min/10⁶ cells |
| N#Cc1ccc(-c2csc(CNC(=O)[C@H]3CCCN(C(=O)N4CCCC4)C3)n2)cc1 | male Sprague-Dawley rat | liver microsomes | 0.5 µM | – | microsomal CLint | 223 µL/min/mg |
| N#Cc1ccc(C[C@H](NC(=O)c2cc3ccc(F)cc3[nH]2)C(=O)N2CCc3ccccc32)cc1 | rat | liver microsomes | 10 µM | pH 7.4 | microsomal CLint | 6.6 µL/min/mg |
| Cc1cc(S(=O)(=O)N[C@H]2CC[C@H](CN3CCN(c4ccc(NC5CCC(=O)NC5=O)cc4F)CC3)CC2)ccc1Nc1ncc(C(F)(F)F)c(N2CCC[C@](C)(O)C2)n1 (stereo partly shown) | rat | liver microsomes | 1 µM | – | scaled CLint | < 1.26 L/h/kg |
| Cc1ccc(C(C)(C)c2ccc(NC(=O)CN(C)c3ccccc3N3CCCC3=O)cc2)cc1 | rat | hepatocytes | – | – | hepatocyte CLint | 63 µL/min/10⁶ cells |
| CONC(=O)N1CCC[C@H](C(=O)NCc2nc(-c3ccccc3)cs2)C1 | male Sprague-Dawley rat | liver microsomes | 0.5 µM | – | microsomal CLint | 18 µL/min/mg |
| Cc1cc(S(=O)(=O)NC2CC(N3CCN(CC4CCN(c5cccc6c5n(C)c(=O)n6C5CCC(=O)NC5=O)CC4)C4(CC4)C3)C2)ccc1Nc1ncc(C(F)(F)F)c(N2CCC[C@](C)(O)C2)n1 (stereo partly shown) | rat | liver microsomes | 1 µM | – | scaled CLint | < 1.26 L/h/kg |
